Assay results published in article PMC12638245 (Nature Metabolism, 2025).

Tests used:
[1] = test system: ChREBP; settings: G3P added to HEK293T cells expressing ChREBP and MLX; cited from earlier work
[2] = test system: circulating FGF21; assay: Serum FGF21 ELISA in mice given 5%; format: in vivo, mouse; settings: mice of each genotype, 5% (w/v) glycerol in drinking water for 2 days, vs water
In short: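 Mice aged 8–16 weeks, single-housed for 2 days on chow with water or 5% (w/v) glycerol. Blood taken at decapitation; serum spun 8,000g, 10 min, 4 °C. Sandwich ELISA: samples 2 h at room temperature, HRP-conjugated anti-FGF21 2 h, substrate 30 min, read at 450 nm with 570 nm correction. Haemolysed samples excluded; genotype-blinded analysis; two-way ANOVA with Tukey.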

[3] = test system: hepatic ChREBP transcription programme; format: in vivo, mouse; settings: liver
In short: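 Mice aged 8–16 weeks, single-housed on chow with water or 5% (w/v) glycerol as the only drink for 2 days. Livers freeze-clamped in liquid nitrogen. RNA from 20 mg liver, DNase-treated, RIN >5.0; libraries from 150 ng RNA. Paired-end 150 bp sequencing, >20 million read pairs per sample. HTSeq counts, TMM normalisation in edgeR, GLMs with sequencing batch as covariate.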

[4] = test system: hepatic G3P, hexose phosphates, pentose phosphates; assay: Targeted LC-MS metabolomics of mouse liver; format: in vivo
In short: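 Freeze-clamped liver powder (2.0 mg) spiked with 13C3-G3P (2.28 µM final) or a 13C yeast extract internal standard (hexose/pentose phosphates). Boiling 25% 10 mM HEPES/75% ethanol extraction, 55 °C 5 min, sonication, spin at 16,100g, dried, diluted 20-fold. Ion-pair reversed-phase UHPLC (tributylamine/acetic acid, methanol gradient), negative-mode targeted MS2. G3P and hexose phosphates quantified; pentose phosphates relative only.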

[5] = genotype and/or addition of glycerol

Structure (SMILES)	protection of ChREBP from thermal precipitation [1]	circulating FGF21 [2]	induction of ChREBP transcripts by glycerol ([3]; Slc25a13-/- Gpd2-/- double mutant)	Srebf1 expression ([3]; addition of glycerol)	induction of ChREBPα transcript by glycerol ([3]; wild-type and single mutant strains)	hepatic concentrations of hexose phosphates [4, 5]	relative levels of pentose phosphates in liver [4, 5]	hepatic G3P level ([4]; glycerol-exposed male mice, each of the four genotypes, vs water)
O=P(O)(O)OCC(O)CO (centres unmarked) [G3P, glycerol-3-phosphate]	protected ChREBP from thermal precipitation							
OCC(O)CO [glycerol]		significantly elevated circulating FGF21	no further induction	unaffected	two- to threefold	not altered	unaffected	tended to be higher
